Our source for the IC50 and ID50 values is ChEMBL document CHEMBL2440062, “New nucleotide-competitive non-nucleoside inhibitors of terminal deoxynucleotidyl transferase: discovery, characterization, and crystal structure in complex with the target” (J Med Chem, 2013).

Some results are limits rather than exact numbers.

The subject of one assay is HeLa. Briefly: Cytotoxicity against TdT-deficient human HeLa cells assessed as growth inhibition after 24 to 48 hrs by MTT assay. The format is cell-based. The gist of the method: (§1)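 MOLT-4 cells were grown in RPMI-1640 and HeLa cells in DMEM, with 10% FCS at 37 °C. Cells were seeded at 10^5 per well, given 24 h to attach, then exposed to compounds (0.1–100 range) for 24 or 48 h. MTT at 1 mg/mL was added for 2 h at 37 °C, formazan was dissolved in DMSO, and absorbance read at 550 nm versus 0.5% DMSO vehicle. IC50 was obtained by regression, in triplicate.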

The next assay has as its system MOLT-4. Briefly: Cytotoxicity against human MOLT4 cells overexpressing TdT assessed as growth inhibition after 24 to 48 hrs by MTT assay. The class given is functional, cell-based. In a few lines: as §1
A further assay deals with DNA polymerase beta (Homo sapiens, UniProt P06746). Briefly: Inhibition of human recombinant DNA polymerase beta.
Assay [1] deals with T1, DNA polymerase lambda (Homo sapiens) (UniProt Q9UGP5).
T1 sequence (whole entry): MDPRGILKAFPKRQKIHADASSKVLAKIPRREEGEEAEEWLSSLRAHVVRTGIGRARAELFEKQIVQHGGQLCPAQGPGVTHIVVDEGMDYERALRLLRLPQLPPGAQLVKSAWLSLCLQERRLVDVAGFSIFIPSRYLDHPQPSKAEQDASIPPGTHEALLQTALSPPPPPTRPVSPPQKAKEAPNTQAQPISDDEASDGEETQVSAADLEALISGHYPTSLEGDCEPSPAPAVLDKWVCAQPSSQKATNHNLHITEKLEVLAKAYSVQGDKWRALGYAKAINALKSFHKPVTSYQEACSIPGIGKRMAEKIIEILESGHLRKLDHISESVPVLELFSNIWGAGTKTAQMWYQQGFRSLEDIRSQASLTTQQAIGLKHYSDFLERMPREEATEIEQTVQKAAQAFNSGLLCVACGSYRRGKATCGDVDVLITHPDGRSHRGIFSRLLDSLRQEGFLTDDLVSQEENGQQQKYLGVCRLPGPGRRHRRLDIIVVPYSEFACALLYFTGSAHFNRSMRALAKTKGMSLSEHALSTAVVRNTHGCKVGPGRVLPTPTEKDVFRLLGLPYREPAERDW
Put plainly: Inhibition of human recombinant full length DNA polymerase lambda TdT-like activity using [3H]dNTP as substrate after 10 mins by scintillation counting analysis. In a few lines:
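Full-length recombinant human pol λ (>90% pure) was tested for template-independent activity. Acid-insoluble radioactivity was counted, and ID50 came from dose–response fitting.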

The target of assay [2] is T1, DNA polymerase lambda (Homo sapiens). Put plainly: Inhibition of human recombinant full length DNA polymerase lambda using [3H]dTTP as substrate and 10 poly(dA)/oligo(dT) as template-primer after 15 mins by scintillation counting analysis. The gist of the method: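 Recombinant full-length human pol λ at 50 nM was assayed with 0.2 μM poly(dA)/oligo(dT)10:1 (3′-OH ends) and 5 μM [3H]dTTP (5 Ci/mmol). Incubation was 15 min at 37 °C. TCA precipitates were scintillation counted.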

In assay [3] the target is DNA nucleotidylexotransferase (Homo sapiens, UniProt P04053). Briefly: Inhibition of human recombinant TdT using [3H]dNTP as substrate after 10 mins by scintillation counting analysis. The gist of the method:
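TdT was from Trevigen. TCA-precipitated radioactivity was counted. ID50 came from dose–response fitting. For kinetics, DNA or dNTP was varied at increasing inhibitor, and Ki was obtained via Cheng–Prusoff for a competitive model.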

Chain of DNA nucleotidylexotransferase (P04053 whole entry): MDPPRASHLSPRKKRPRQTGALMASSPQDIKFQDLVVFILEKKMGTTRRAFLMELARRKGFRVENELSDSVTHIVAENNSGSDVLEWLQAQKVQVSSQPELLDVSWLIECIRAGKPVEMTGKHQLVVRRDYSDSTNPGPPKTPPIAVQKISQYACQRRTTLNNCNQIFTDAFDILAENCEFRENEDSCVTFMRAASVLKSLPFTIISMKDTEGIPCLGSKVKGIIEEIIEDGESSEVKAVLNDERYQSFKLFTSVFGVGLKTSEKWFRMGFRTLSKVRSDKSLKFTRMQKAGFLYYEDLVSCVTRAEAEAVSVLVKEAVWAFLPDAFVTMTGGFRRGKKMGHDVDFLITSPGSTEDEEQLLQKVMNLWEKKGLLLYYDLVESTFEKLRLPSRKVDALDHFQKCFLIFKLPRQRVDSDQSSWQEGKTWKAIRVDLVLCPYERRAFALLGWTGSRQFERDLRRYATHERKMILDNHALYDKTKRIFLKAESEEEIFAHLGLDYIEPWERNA

`CCOC(=O)C(=O)CC(=O)/C=C/c1cc(C(=O)c2ccc(F)cc2)c[nH]1`: the values for the IC50 in the assay with HeLa, in the assay with MOLT-4 and on DNA polymerase beta were over 40 µM, 6.3 µM and over 40 µM, respectively. Also, the ID50 in assay [1] is over 40 µM; in assay [2], 11 µM; in assay [3] it was 4.1 µM.
Turning to `CCOC(=O)C(=O)CC(=O)/C=C/c1cc(C(=O)c2ccccc2F)c[nH]1`, the IC50 is over 40 µM in the assay on HeLa, 15 µM in the assay on MOLT-4 and over 40 µM on DNA polymerase beta. Further, the results for the ID50 in assay [1], in assay [2] and in assay [3] were 27 µM, over 40 µM and 20 µM, respectively.
Turning to `COc1ccc(Cn2cc(/C=C/C(=O)CC(=O)C(=O)O)c3ccccc32)cc1`, the IC50 with HeLa, in the assay on MOLT-4 and at DNA polymerase beta was over 40 µM each time. The ID50 in assay [1] was over 40 µM; in assay [2], over 40 µM; in assay [3], 10 µM.
Take `CCOC(=O)C(=O)CC(=O)/C=C/c1cn(-c2ccc(Cl)cc2)c2ccccc12`: the IC50 on DNA polymerase beta is over 40 µM. In addition, the values for the ID50 in assay [1], in assay [2] and in assay [3] were over 40 µM, 6 µM and over 40 µM, respectively.
As to `CCCCn1cc(/C=C/C(=O)CC(=O)C(=O)OCC)c2ccccc21`, the IC50 on DNA polymerase beta was over 40 µM. Also, the ID50 in assay [1], in assay [2] and in assay [3] was over 40 µM each time.
As for `CCOC(=O)C(=O)CC(=O)/C=C/c1cc(C(=O)c2cccc(F)c2)c[nH]1`, the figures for the IC50 in the assay with HeLa, in the assay on MOLT-4 and on DNA polymerase beta were over 40 µM, 30 µM and over 40 µM, respectively. Further, the ID50 is 44 µM in assay [1], over 40 µM in assay [2] and 6 µM in assay [3].
Consider `CCOC(=O)C(=O)CC(=O)/C=C/c1cn(Cc2ccccc2)c2ccccc12`, for which the IC50 in the assay on HeLa, in the assay with MOLT-4 and on DNA polymerase beta was over 40 µM throughout. Also, the ID50 in assay [1], in assay [2] and in assay [3] was over 40 µM in each case.
In the case of `O=C(/C=C/c1cc(C(=O)c2ccc(F)cc2)c[nH]1)CC(=O)C(=O)O`, the IC50 in the assay on HeLa, in the assay with MOLT-4 and on DNA polymerase beta was over 40 µM each time. Also, the ID50 in assay [1] was 40 µM; in assay [2] it was over 40 µM; in assay [3], 0.58 µM.
With `CCOC(=O)C(=O)CC(=O)/C=C/c1cn(Cc2ccc(Cl)cc2)c2ccccc12`, at DNA polymerase beta, the IC50 is over 40 µM. For the same compound, the figures for the ID50 in assay [1], in assay [2] and in assay [3] were over 40 µM, over 40 µM and 40 µM, respectively.
For `CC(C)=Cn1cc(/C=C/C(=O)CC(=O)C(=O)O)c2ccccc21`, the IC50 in the assay on HeLa was over 40 µM; with MOLT-4, 30 µM; at DNA polymerase beta, over 40 µM. Moreover, the ID50 was 9 µM in assay [1], over 40 µM in assay [2] and 13.8 µM in assay [3].
As to `N#Cc1ccc(Cn2cc(/C=C/C(=O)CC(=O)C(=O)O)c3ccccc32)cc1`, the IC50 with HeLa was over 40 µM; in the assay with MOLT-4, over 40 µM; at DNA polymerase beta, 40 µM. Also, the ID50 in assay [1] was 34 µM; in assay [2] it was over 40 µM; in assay [3], 1.4 µM.
`CCOC(=O)C(=O)CC(=O)/C=C/c1cn(Cc2ccc(C#N)cc2)c2ccccc12`: the IC50 on DNA polymerase beta was over 40 µM. Further, the ID50 in assay [1], in assay [2] and in assay [3] was over 40 µM in each case.
For `CCCn1cc(/C=C/C(=O)CC(=O)C(=O)OCC)c2ccccc21`, the IC50 at DNA polymerase beta is over 40 µM. Besides, the ID50 in assay [1], in assay [2] and in assay [3] was over 40 µM each time.
Take `CCOC(=O)C(=O)CC(=O)/C=C/c1cn(CCC(C)C)c2ccccc12`: at DNA polymerase beta, the IC50 was over 40 µM. The ID50 in assay [1], in assay [2] and in assay [3] was over 40 µM each time.
For `CCCn1cc(/C=C/C(=O)CC(=O)C(=O)O)c2ccccc21`, the figures for the IC50 in the assay with HeLa, with MOLT-4 and at DNA polymerase beta were over 40 µM, 50 µM and over 40 µM, respectively. Further, the values for the ID50 in assay [1], in assay [2] and in assay [3] were over 40 µM, over 40 µM and 3.1 µM, respectively.
Regarding `CCOC(=O)C(=O)CC(=O)/C=C/c1cc(C(=O)c2ccccc2)cn1Cc1ccc(F)cc1`, the IC50 at DNA polymerase beta is over 40 µM. Besides, the ID50 in assay [1], in assay [2] and in assay [3] was over 40 µM throughout.
For the compound `CCOC(=O)C(=O)CC(=O)/C=C/c1cn(CC(=O)N2CCOCC2)c2ccccc12`, on DNA polymerase beta, the IC50 is over 40 µM. Also, the ID50 in assay [1], in assay [2] and in assay [3] was over 40 µM in each case.
As for `O=C(/C=C/c1cn(-c2ccc(O)cc2)c2ccccc12)CC(=O)C(=O)O`, the IC50 in the assay with HeLa, in the assay with MOLT-4 and on DNA polymerase beta was over 40 µM throughout. In addition, the ID50 in assay [1] was over 40 µM; in assay [2], over 40 µM; in assay [3], 5.2 µM.
As for `CCOC(=O)C(=O)CC(=O)/C=C/c1cn(CC(=O)N(C)C)c2ccccc12`, the IC50 at DNA polymerase beta is over 40 µM. The ID50 in assay [1], in assay [2] and in assay [3] was over 40 µM in each case.
On to `CCOC(=O)C(=O)CC(=O)/C=C/c1cn(Cc2ccc(F)cc2)c2ccccc12`, for which the IC50 at DNA polymerase beta is over 40 µM. The ID50 in assay [1], in assay [2] and in assay [3] was over 40 µM in each case.
As to `CC(C)CCn1cc(/C=C/C(=O)CC(=O)C(=O)O)c2ccccc21`, the IC50 in the assay on HeLa was over 80 µM; in the assay with MOLT-4 it was 20 µM; on DNA polymerase beta, over 40 µM. The ID50 in assay [1] is over 40 µM; in assay [2], over 40 µM; in assay [3], 16.3 µM.
In the case of `C/C=C/n1cc(/C=C/C(=O)CC(=O)C(=O)O)c2ccccc21`, the IC50 in the assay on HeLa, in the assay on MOLT-4 and at DNA polymerase beta was over 40 µM throughout. The ID50 in assay [1] is 10 µM; in assay [2] it was over 40 µM; in assay [3], 33 µM.
Consider `CCOC(=O)C(=O)CC(=O)/C=C/c1cn(C=C(C)C)c2ccccc12`, for which the IC50 on DNA polymerase beta is over 40 µM. Also, the ID50 in assay [1], in assay [2] and in assay [3] was over 40 µM in each case.
Turning to `CCOC(=O)C(=O)CC(=O)/C=C/c1cn(Cc2ccc(OC)cc2)c2ccccc12`, the IC50 on DNA polymerase beta was over 40 µM. Moreover, the ID50 in assay [1], in assay [2] and in assay [3] was over 40 µM throughout.
On to `CCOC(=O)C(=O)CC(=O)/C=C/c1cn(-c2ccc(O)cc2)c2ccccc12`, for which the IC50 at DNA polymerase beta is over 40 µM. Further, the ID50 in assay [1], in assay [2] and in assay [3] was over 40 µM each time.
For the compound `CCOC(=O)C(=O)CC(=O)/C=C/c1cc(C(=O)c2ccccc2)cn1Cc1ccccc1`, the IC50 at DNA polymerase beta was over 40 µM. For the same compound, the ID50 in assay [1], in assay [2] and in assay [3] was over 40 µM throughout.
With `C/C=C/n1cc(/C=C/C(=O)CC(=O)C(=O)OCC)c2ccccc21`, the IC50 on DNA polymerase beta was over 40 µM. The ID50 in assay [1], in assay [2] and in assay [3] was over 40 µM each time.
As for `C=C(C)Cn1cc(/C=C/C(=O)CC(=O)C(=O)OCC)c2ccccc21`, the IC50 on DNA polymerase beta is over 40 µM. The ID50 in assay [1], in assay [2] and in assay [3] was over 40 µM throughout.
Take `CCOC(=O)C(=O)CC(=O)/C=C/c1cn(-c2ccccc2)c2ccccc12`: the ID50 in assay [1], in assay [2] and in assay [3] was over 40 µM each time.
`CCOC(=O)C(=O)CC(=O)/C=C/c1cc(C(=O)c2ccccc2)cn1Cc1ccc(C#N)cc1`: the IC50 on DNA polymerase beta is over 40 µM. The ID50 in assay [1], in assay [2] and in assay [3] was over 40 µM each time.
With `C/C=C/Cn1cc(/C=C/C(=O)CC(=O)C(=O)OCC)c2ccccc21`, the 50% inhibitory concentration (IC50) on DNA polymerase beta is over 40 µM. Further, the ID50 in assay [1], in assay [2] and in assay [3] was over 40 µM each time.
In the case of `CCOC(=O)C(=O)CC(=O)/C=C/c1cn(Cc2ccc(O)cc2)c2ccccc12`, on DNA polymerase beta, the IC50 was over 40 µM. Further, the ID50 in assay [1] was over 40 µM; in assay [2] it was over 40 µM; in assay [3] it was 40 µM.

By IC50 is commonly meant the midpoint of a concentration-inhibition curve.
